Screens from PubChem BioAssay.
Compounds with a hit are over-represented: about 1.4% of the library has one in this group of screens.
SR-BI DiI inh – mouse SR-BI HDL lipid transfer inhibition. Q61009. ldlA[mSR-BI] CHO cells, DiI-HDL uptake fluorescence, 3 h. inhibition, % at 12.5 µM. actives 0.96% (n = 320,000). AID 488896;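 active means mean replicate inhibition of at least 70% and a set share of replicates each scoring 70 or more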;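 further: 0% = median of neutral control wells and 100% = median of positive control wells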
Target sequence (Q61009 whole entry, looked up): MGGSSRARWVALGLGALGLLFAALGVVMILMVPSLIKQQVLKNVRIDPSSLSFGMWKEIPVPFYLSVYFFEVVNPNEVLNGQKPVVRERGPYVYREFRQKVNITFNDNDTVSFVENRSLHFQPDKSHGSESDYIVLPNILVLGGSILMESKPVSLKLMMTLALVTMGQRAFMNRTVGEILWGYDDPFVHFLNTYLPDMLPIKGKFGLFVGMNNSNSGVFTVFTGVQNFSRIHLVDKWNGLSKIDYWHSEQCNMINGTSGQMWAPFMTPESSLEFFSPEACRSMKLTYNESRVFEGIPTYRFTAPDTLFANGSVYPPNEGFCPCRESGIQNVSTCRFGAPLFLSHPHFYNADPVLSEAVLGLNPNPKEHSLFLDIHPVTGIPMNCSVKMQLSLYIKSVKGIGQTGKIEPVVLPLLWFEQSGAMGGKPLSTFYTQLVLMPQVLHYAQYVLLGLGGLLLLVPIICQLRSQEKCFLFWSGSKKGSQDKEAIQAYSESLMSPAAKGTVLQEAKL
SR-BI DiI-HDL act – enhances SR-BI lipid uptake from DiI-HDL. AID 504775. activation, % at 12.5 µM. CHO ldlA[mSR-BI] cells, DiI-HDL uptake fluorescence, 3 h; 100 = double the neutral-control signal. actives 0.096% (n = 320,000);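 active means mean replicate activation of at least 60% and every replicate at or above 60%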;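 further: 0% = median plate neutral-control signal and 100% = twice that signal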
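Test system: SR-BI-overexpressing, LDLR-lacking CHO cells. Measured by: DiI fluorescence, bottom read. Medium: Ham's F12 with 0.5% BSA, HEPES 25 mM, pH 7.4. Timing: 3 h uptake period with compound, 37 °C.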
Vif imaging – HIV Vif inhibition | AID 602346 | inhibition, % at 7.49 µM | HEK293T cells, Vif self-association by quenched fluorescence, imaging, 24 h | actives 0.35% (n = 340,000); in the data active means inhibition above about 50%, passing the limit was not always enough
PKA-R2B act – activates the human PKA-R2B holoenzyme complex; actives 0.079% (n = 340,000); PKA-R2B holoenzyme dissociation, Cy5-IP20 fluorescence polarization; R2B truncated from residue 108, S112A mutant; 0% DMSO only, 100% 113 µM cGMP; P22694+P31323; activation, % at 11.4 µM;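 active means activation above a cutoff set at the mean over all compounds plus 3 SD, cut at about 18% in these data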;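 further: higher means more holoenzyme dissociation and a rise in polarization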
PKA-R1A activ – activators of PKA-R1A complex. P00514+P68181. PKA-R1A dissociation, Cy5-IP20 fluorescence polarization; scaled: DMSO 0%, 113 µM cGMP 100%. activation, % at 11.4 µM. actives 0.083% (n = 340,000). AID 504707;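 active means percent activation above the mean of all tested compounds plus 3 SD, cut at about 19% in these data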;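 further: higher means more PKAc released from R1A so a rise in polarization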
* marks the source's active call; other numbers are inactive results.

For COc1ccccc1CCNC(=O)C1CCN(c2nnc(C)c3c(C)n(-c4ccc(C)cc4)nc23)CC1 the results were SR-BI DiI inh 80*, SR-BI DiI-HDL act -80, Vif imaging -15, PKA-R2B act 8 and PKA-R1A activ 4.
Screening O=C1NC(=O)C([N+](=O)[O-])=C(O)C1=O returned Vif imaging 0, PKA-R2B act 6 and PKA-R1A activ 12.
N#C/C(=C\c1ccncc1)c1nc2ccccc2o1 was read as Vif imaging 0.
Screening CCOC(=O)c1cc(-c2ccccc2)sc1NC(=O)COC(=O)c1ccc(Cl)c(S(N)(=O)=O)c1 returned SR-BI DiI inh 28, SR-BI DiI-HDL act -28, Vif imaging 4, PKA-R2B act -4 and PKA-R1A activ 4.
Screening CC1=C(C#N)C(=O)N(C)C(C)(C)C1 returned SR-BI DiI inh -140, SR-BI DiI-HDL act 140*, Vif imaging -12, PKA-R2B act 6 and PKA-R1A activ 5.
`CCOC(=O)/C(=N\Nc1ccccc1[N+](=O)[O-])c1csc(N)n1` gave SR-BI DiI inh 78*, SR-BI DiI-HDL act -78, Vif imaging 5, PKA-R2B act -4 and PKA-R1A activ -19.
Screening CCOC(=O)Cc1csc(NC(=O)c2cc(OC)cc(OC)c2)n1 returned SR-BI DiI inh 56, SR-BI DiI-HDL act -56, PKA-R2B act -1 and PKA-R1A activ -2.
For CNc1cnn(-c2ccc(C)cc2)c(=O)c1Cl the results were SR-BI DiI inh -32, SR-BI DiI-HDL act 32, Vif imaging 0, PKA-R2B act -1 and PKA-R1A activ -8.
CCN1CCN(Cc2nnc(-c3ccccc3)o2)CC1 was read as SR-BI DiI inh 0, SR-BI DiI-HDL act 0, Vif imaging 13, PKA-R2B act -5 and PKA-R1A activ 1.
`CCN1C(=O)C(=Cc2cccc(OC)c2Oc2ccc([N+](=O)[O-])cc2[N+](=O)[O-])SC1=S` gave SR-BI DiI inh 75*, SR-BI DiI-HDL act -75, Vif imaging 0, PKA-R2B act 0 and PKA-R1A activ 7.
COc1ccccc1C(=O)NNC(=S)NC(=O)c1cccs1 was read as SR-BI DiI inh 13, SR-BI DiI-HDL act -13, Vif imaging 1, PKA-R2B act 2 and PKA-R1A activ 0.
`CCCCC1OC23CCCCC2C(C#N)(C(=N)O3)C1(C#N)C#N` (centres undefined) gave SR-BI DiI inh -81, SR-BI DiI-HDL act 81*, Vif imaging 2, PKA-R2B act 3 and PKA-R1A activ -12.
`CCN(C(=O)CSc1nnc(CNc2cccc(OC)c2)n1C1CCCCC1)C1CCS(=O)(=O)C1` (centres undefined) gave SR-BI DiI inh 3, SR-BI DiI-HDL act -3, Vif imaging 1, PKA-R2B act -3 and PKA-R1A activ -5.
Screening Cc1cc(NC(=O)c2ccc3nc(-c4ccccc4)c(-c4ccccc4)nc3c2)no1 returned SR-BI DiI inh 80*, SR-BI DiI-HDL act -80, Vif imaging 8, PKA-R2B act -5 and PKA-R1A activ 2.
For O=c1cc(-c2ccccc2Cl)oc2cccc(O)c12 the results were SR-BI DiI inh 20, SR-BI DiI-HDL act -20, Vif imaging -4, PKA-R2B act -3 and PKA-R1A activ -9.
COCCSc1ccccc1C(=O)Nc1ccc([N+](=O)[O-])cc1OC was read as SR-BI DiI inh 81*, SR-BI DiI-HDL act -81, Vif imaging -10, PKA-R2B act 9 and PKA-R1A activ -2.
Screening CSc1sccc1/C=N/O returned SR-BI DiI inh -3, SR-BI DiI-HDL act 3, Vif imaging -8, PKA-R2B act -8 and PKA-R1A activ -1.
COc1ccc(NS(=O)(=O)c2cccc(C(=O)N/N=C/c3ccccc3OC)c2)cc1 was read as SR-BI DiI inh 82*, SR-BI DiI-HDL act -82, Vif imaging 17, PKA-R2B act -6 and PKA-R1A activ -4.
COc1ccc2oc(=O)c(-c3csc(Nc4ccc(O)cc4)n3)cc2c1 was read as SR-BI DiI inh 84*, SR-BI DiI-HDL act -84, Vif imaging 22, PKA-R2B act -11 and PKA-R1A activ -5.
`COc1cccc(CNC(=O)Nc2cccs2)c1` gave Vif imaging -5, PKA-R2B act 5 and PKA-R1A activ -4.
`COc1cc2c(cc1NC(=O)COc1ccccc1OC)oc1ccccc12` gave SR-BI DiI inh 32, SR-BI DiI-HDL act -32, Vif imaging 1, PKA-R2B act 9 and PKA-R1A activ 1.
CC1(C)CC2CC(C)(CN2Cc2cccc([N+](=O)[O-])c2)C1 (centres undefined) was read as SR-BI DiI inh -2, SR-BI DiI-HDL act 2, Vif imaging 57*, PKA-R2B act 6 and PKA-R1A activ 4.
COc1ccc2nc(C)c3c(c2c1)OC(C(C)(Cl)Br)C3 (centres undefined) was read as SR-BI DiI inh 71*, SR-BI DiI-HDL act -71, Vif imaging -13, PKA-R2B act 4 and PKA-R1A activ -6.
`Cc1ccc(N(C(=O)CNC(=O)c2ccco2)C(C(=O)NCC2CCCO2)c2ccccc2)cc1C` (centres undefined) gave Vif imaging 53*, PKA-R2B act -7 and PKA-R1A activ -1.
CCCc1ccc(C(O)c2ncc(-c3cccc(C)c3)[nH]2)cc1 (centres undefined) was read as Vif imaging 0.
Nc1ccc(-c2cnc(-c3ccc(N)cc3)nc2)cc1 was read as SR-BI DiI inh 5, SR-BI DiI-HDL act -5, Vif imaging 77*, PKA-R2B act 1 and PKA-R1A activ -6.
`COC(=O)CN(c1ccccc1)S(=O)(=O)c1cc(Br)ccc1OC` gave SR-BI DiI inh -8, SR-BI DiI-HDL act 8, Vif imaging 10, PKA-R2B act -1 and PKA-R1A activ -6.
`CCOc1nsc(OCC)n1` gave SR-BI DiI inh -2, SR-BI DiI-HDL act 2, Vif imaging 9, PKA-R2B act -7 and PKA-R1A activ 6.
COc1ccc(Nc2nnc(-c3ccccc3)c3ccccc23)cc1C(=O)N1CCCCC1 was read as SR-BI DiI inh 48, SR-BI DiI-HDL act -48, Vif imaging -1, PKA-R2B act -11 and PKA-R1A activ -9.
CCOC(=O)Nc1oc2ccccc2c(=O)c1CN1CCOCC1 was read as SR-BI DiI inh 8, SR-BI DiI-HDL act -8, Vif imaging 54*, PKA-R2B act 11 and PKA-R1A activ -8.
For O=C(C[n+]1cc(-c2ccc(Cl)cc2)n2c1CCC2)Nc1nc(-c2ccc(F)cc2)cs1 the results were SR-BI DiI inh 1, SR-BI DiI-HDL act -1, Vif imaging 0, PKA-R2B act -3 and PKA-R1A activ -13.
